In data set [1] the test system is A549. The data set is described as follows: Cell cycle arrest in human A549 cells assessed as accumulation in G2/M phase at IC50 concentration incubated for 24 hrs by RNaseA/propidium iodide staining based flow cytometry (reference value: 9 %). In kind it is functional. (In flow cytometry, cells or beads pass a laser one at a time.)
The subject of a further data set is K562. The data set is described as follows: Cytotoxicity against human K562 cells assessed as reduction in cell viability incubated for 72 hrs by MTT assay. The conditions noted are these: K562, 72 h. In kind it is functional, cell-based.
The subject of data set [2] is A549. As to the kind of experiment: Cytotoxicity against human A549 cells assessed as reduction in cell viability incubated for 72 hrs by MTT assay. In kind it is functional, cell-based. The note with it: A549, 72 h. For orientation: Tetrazolium assays rely on reduction of a dye to a coloured formazan, in cell work by metabolically active cells.
Data set [3] concerns A549. The data set is described as follows: Cell cycle arrest in human A549 cells assessed as accumulation in G2/M phase at IC50 concentration incubated for 48 hrs by RNaseA/propidium iodide staining based flow cytometry (reference value: 11 %). The data set is classed as functional.
Data set [4] has as its system A549. The data set is described as follows: Inhibition of colony formation in human A549 cells at IC50 concentration incubated for 48 hrs followed by cell washing and measured after 10 days by crystal violet staining based assay relative to control. The data set is classed as functional.
Data set [5] is described as follows: Cytotoxicity against unstimulated human blood Leucocytes assessed as cell viability at 6.25 to 100 uM incubated for 24 to 72 hrs by MTT assay. The note with it: leucocyte.
The test system of a further data set is DNA. The data set is described as follows: Binding affinity to DNA isolated from human A549 cells assessed as intercalating activity at 100 uM after 1 hr by electrophoretic mobility shift assay. In a few lines:
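Genomic DNA isolated from A549 cells (proteinase K/SDS lysis, salt precipitation, ethanol precipitation); 0.5 μg DNA incubated 1 h at room temperature with 100 μM compound in 5 mM Tris-HCl/50 mM NaCl buffer; run on 0.8% agarose gel 4 h at 30 V, GelRed stained; binding read as shift in DNA mobility.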
(A gel shift assay detects complexes by their altered migration in electrophoresis.)

Data set [6] relates to A549. As to the kind of experiment: Induction of apoptosis in human A549 cells assessed as early apoptotic cells at IC50 concentration after 48 hrs by annexin V-FITC/propidium iodide staining based flow cytometry (reference value: 0.9 %). The data set is classed as functional.
Data set [7] concerns the target DNA topoisomerase 2-alpha (Homo sapiens, UniProt P11388). As to the kind of experiment: Inhibition of human topoisomerase 2alpha using supercoiled pNO1 plasmid DNA as substrate incubated for 30 mins by fluorescence based microplate reader analysis.
Another data set has as its system MRC5. The data set is described as follows: Cytotoxicity against human MRC5 cells assessed as reduction in cell viability incubated for 72 hrs by MTT assay. The data set is classed as cell-based. The conditions noted are these: MRC5, 72 h.
For data set [8], the system named is A549. The data set is described as follows: Induction of apoptosis in human A549 cells assessed as late apoptotic cells at IC50 concentration after 48 hrs by annexin V-FITC/propidium iodide staining based flow cytometry (reference value: 0.7 %). The data set is classed as functional.
The test system of data set [9] is A549. As to the kind of experiment: Induction of cell cycle arrest in human A549 cells assessed as effect on cell cycle distribution at IC50 concentration incubated for 24 to 48 hrs by RNaseA/propidium iodide staining based flow cytometry. In kind it is functional. The conditions noted are these: time hrs 24-48.
The test system of data set [10] is A549. As to the kind of experiment: Cell cycle arrest in human A549 cells assessed as accumulation in S phase at IC50 concentration incubated for 24 hrs by RNaseA/propidium iodide staining based flow cytometry. The data set is classed as functional.
The subject of data set [11] is A549. The data set is described as follows: Cell cycle arrest in human A549 cells assessed as accumulation in SubG1 phase by measuring late apoptotic cells with fragmented DNA content at IC50 concentration incubated for 48 hrs by RNaseA/propidium iodide staining based flow cytometry. In kind it is functional.

The source made the active and inactive calls. The rule behind the calls is not given here.

Sequence of DNA topoisomerase 2-alpha (P11388 whole entry): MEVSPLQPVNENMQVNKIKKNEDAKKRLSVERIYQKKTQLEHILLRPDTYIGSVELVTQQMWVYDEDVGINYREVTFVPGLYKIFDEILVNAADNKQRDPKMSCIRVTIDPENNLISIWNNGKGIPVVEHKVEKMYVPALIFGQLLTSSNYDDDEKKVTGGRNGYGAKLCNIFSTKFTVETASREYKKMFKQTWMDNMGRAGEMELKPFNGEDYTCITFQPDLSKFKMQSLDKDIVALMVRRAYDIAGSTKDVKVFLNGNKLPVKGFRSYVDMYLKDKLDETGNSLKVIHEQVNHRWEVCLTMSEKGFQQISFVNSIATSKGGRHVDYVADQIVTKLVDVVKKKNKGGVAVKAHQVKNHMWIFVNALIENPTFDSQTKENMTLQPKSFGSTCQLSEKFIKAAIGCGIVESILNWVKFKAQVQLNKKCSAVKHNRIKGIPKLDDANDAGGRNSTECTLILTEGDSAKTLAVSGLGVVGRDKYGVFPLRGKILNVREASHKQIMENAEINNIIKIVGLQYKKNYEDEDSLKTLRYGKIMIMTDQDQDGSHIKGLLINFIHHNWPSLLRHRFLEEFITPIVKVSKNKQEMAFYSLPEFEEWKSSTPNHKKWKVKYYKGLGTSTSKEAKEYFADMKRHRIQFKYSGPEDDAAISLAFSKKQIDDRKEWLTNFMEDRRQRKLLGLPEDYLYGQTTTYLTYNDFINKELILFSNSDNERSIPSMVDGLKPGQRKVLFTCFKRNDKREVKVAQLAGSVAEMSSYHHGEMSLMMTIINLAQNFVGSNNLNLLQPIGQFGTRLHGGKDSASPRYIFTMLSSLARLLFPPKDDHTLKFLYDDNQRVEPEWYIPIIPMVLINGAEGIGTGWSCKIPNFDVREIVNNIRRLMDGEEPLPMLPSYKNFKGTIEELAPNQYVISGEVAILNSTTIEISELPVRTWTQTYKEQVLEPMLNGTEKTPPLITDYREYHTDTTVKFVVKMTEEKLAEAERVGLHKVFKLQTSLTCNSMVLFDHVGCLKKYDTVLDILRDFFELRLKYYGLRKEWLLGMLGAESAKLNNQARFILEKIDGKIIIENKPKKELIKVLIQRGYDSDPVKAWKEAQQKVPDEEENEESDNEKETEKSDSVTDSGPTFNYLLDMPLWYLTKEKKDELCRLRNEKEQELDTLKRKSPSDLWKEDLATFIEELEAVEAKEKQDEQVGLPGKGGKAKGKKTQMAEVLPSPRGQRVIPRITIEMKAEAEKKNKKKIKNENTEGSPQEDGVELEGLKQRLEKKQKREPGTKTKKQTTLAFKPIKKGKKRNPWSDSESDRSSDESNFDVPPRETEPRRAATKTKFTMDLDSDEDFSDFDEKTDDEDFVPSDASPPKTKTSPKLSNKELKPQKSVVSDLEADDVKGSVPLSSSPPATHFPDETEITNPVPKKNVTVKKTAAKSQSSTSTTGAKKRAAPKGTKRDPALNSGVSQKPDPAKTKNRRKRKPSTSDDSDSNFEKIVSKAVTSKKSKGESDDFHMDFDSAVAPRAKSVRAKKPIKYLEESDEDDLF

As for `CCCOC(=O)CCNc1c2ccccc2nc2ccccc12`, the Activity with A549 [1] is given as 12%; in the data set with A549 [3], 19%; in data set [5], “Non-Toxic”; in the data set with A549 [6] it was 4.6%; in the data set with A549 [8] it was 2.9%. Moreover, the IC50 (in general, the midpoint of a concentration-inhibition curve) in the data set with K562 stood at 16.4 µM; in the data set with A549 [2] it was 6.3 µM; in data set [7], 14 µM; in the data set on MRC5, 11.6 µM. The “inhibition (INH)” value with A549 [4] was greater than 95%. The outcome with DNA was inactive.

With `CCOC(=O)CCNc1c2ccccc2nc2ccccc12`, the IC50 in the data set with K562 came out at 19.2 µM; in the data set on A549 [2], 6.15 µM; in [7], 13 µM; with MRC5 it was 12.1 µM. Besides, the “inhibition (INH)” value in the data set on A549 [4] was greater than 95%. For the same molecule, the Activity entry in [5] is given as “Non-Toxic”; with A549 [6], 3.7%; with A549 [8], 1.2%. In addition, the result with DNA and in the data set on A549 [9] was inactive.

Turning to `COc1cc(NS(C)(=O)=O)ccc1Nc1c2ccccc2nc2ccccc12` [AMSACRINE], the IC50 with K562 stood at 13.8 µM; in the data set on A549 [2] it was 22.2 µM; in data set [7], 16 µM; with MRC5, 15.4 µM. Moreover, the outcome in the data set on A549 [10], in the data set with DNA and in the data set on A549 [11] was Active. In addition, the Activity result in data set [5] is listed as “Toxic”; with A549 [6] it was 16.1%; with A549 [8], 2.8%.

As for `CCOC(=O)CCCCCNc1c2ccccc2nc2ccccc12`, the IC50 worked out at 34.5 µM with K562, 36.3 µM in the data set on A549 [2] and 25.1 µM in the data set on MRC5.

In the case of `Cn1cc(C[C@H](Nc2c3ccccc3nc3ccccc23)C(=O)O)c2ccccc21`, the IC50 in the data set on K562 came out at 42.4 µM; with A549 [2], 34.1 µM; with MRC5 it was 47 µM.

Take `COC(=O)[C@H](Cc1ccccc1)Nc1c2ccccc2nc2ccccc12`: the half-inhibitory concentration (IC50) was determined as 40.6 µM in the data set on K562, 25.7 µM in the data set with A549 [2] and 47.6 µM in the data set on MRC5.

For `CCCOC(=O)CCCNc1c2ccccc2nc2ccccc12`, the Activity is listed as 18% in the data set on A549 [1]; 29% with A549 [3]; “Non-Toxic” in data set [5]; 12.5% in the data set with A549 [6]; 3.8% in the data set with A549 [8]. Moreover, the IC50 with K562 was 21.8 µM; in the data set on A549 [2] it was 19.3 µM; in [7] it was 16 µM; in the data set on MRC5, 16.9 µM. Moreover, in the data set with A549 [4], the “inhibition (INH)” value is greater than 95%. In addition, the outcome in the data set on DNA was Active.

As to `COC(=O)CCCCCCCNc1c2ccccc2nc2ccccc12`, the IC50 in the data set on K562 came to 62.9 µM; in the data set with A549 [2] it was 62.6 µM; in the data set with MRC5 it was 49.8 µM.

As to `CCCOC(=O)CCCCCNc1c2ccccc2nc2ccccc12`, the results for the IC50 with K562, with A549 [2] and in the data set with MRC5 were 75 µM, 72.4 µM and 58.8 µM, respectively.

For `COC(=O)[C@H](Cc1c[nH]cn1)Nc1c2ccccc2nc2ccccc12`, the IC50 in the data set on K562 was determined as 46.1 µM; in the data set on A549 [2], 34.3 µM; with MRC5, 65.1 µM.

In the case of `COC(=O)[C@H](Cc1cn(C)c2ccccc12)Nc1c2ccccc2nc2ccccc12`, the IC50 was found to be 46.6 µM with K562, 29.5 µM in the data set with A549 [2] and 56.1 µM with MRC5.

`CCOC(=O)CCCNc1c2ccccc2nc2ccccc12`: the IC50 in the data set on K562 is 11.2 µM; in the data set on A549 [2], 9.5 µM; in data set [7], 14 µM; in the data set on MRC5, 15.8 µM. Also, the “inhibition (INH)” value in the data set on A549 [4] is recorded as greater than 95%. Moreover, the Activity entry in data set [5] is reported as “Non-Toxic”; in the data set with A549 [6], 11.7%; in the data set on A549 [8], 5.4%. In addition, the outcome with DNA and with A549 [9] was inactive.

Values taken from ChEMBL document CHEMBL4699408, “Synthesis and evaluation of anticancer activity of new 9-acridinyl amino acid derivatives” (RSC Med Chem, 2020).
